Data on nine compounds can be found in ChEMBL document CHEMBL3797146, “FimH Antagonists: Phosphate Prodrugs Improve Oral Bioavailability” (J Med Chem, 2016).

Where only a bound is given, the exact number is not on record here.

The nature of data set [1]: Stability in simulated gastric fluid assessed as parent compound remaining in absence of pancreatin after 2 hrs. Format: ADME, tissue-based, Stomach. The note with it: simulated gastric fluid without pancreatin; read-out: Stability.
Data set [2] in a line: AUC (0 to 24 hrs) in C3H/HeN mouse urine assessed as compound 4 level at 10 mg/kg, po administered as single dose by LC-MS method. Format: ADME, organism-based. Also noted: dose 10 mg/kg, time < 24 hr, route oral. Particulars: in vivo; call rule not given here. An outline of the steps: (§1)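 Single oral dose given to female C3H/HeN mice. Active principle was measured in urine over 0–24 h, and Cmax, Tmax and urine AUC0–24 were derived from the concentration profiles. The 7.7 mg/kg dose was given as a suspension. Values are means with SD for groups of three mice, or five at 7.7 mg/kg.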

Data set [3] in a line: Stability in fed state simulated gastric fluid assessed as parent compound remaining in absence of pepsin after 2 hrs. Format: ADME, tissue-based, Stomach. The note with it: fed state simulated gastric fluid without pepsin; read-out: Stability. The method in brief:
(§2)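 Compound incubated for 120 min in fasted- or fed-state simulated gastric fluid, in simulated gastric fluid, or in buffer sGF (sGF prepared without pepsin), with water as reference medium. Remaining compound is expressed as percent of the t=0 concentration, as the mean of triplicates ± SD.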

Data set [4] in a line: Stability in fasted state simulated gastric fluid assessed as parent compound remaining in absence of pepsin after 2 hrs. In kind it is ADME, tissue-based, Stomach. The note with it: fasted state simulated gastric fluid without pepsin; read-out: Stability. An outline of the steps:
as §2

The nature of data set [5]: Stability in water assessed as parent compound remaining in absence of pepsin after 2 hrs. Format: physicochemical. Particulars: read-out: Stability. The method in brief:
as §2

Data set [6] deals with Mus musculus. Put plainly: Cmax in C3H/HeN mouse assessed as compound 4 level at 10 mg/kg, po administered as single dose by LC-MS method. In kind it is ADME, organism-based. The note with it: in vivo. Details: dose 10 mg/kg, route oral. An outline of the steps:
as §1

A short description of data set [7]: Stability in buffer simulated gastric fluid assessed as parent compound remaining in absence of pepsin after 2 hrs. Format: ADME, tissue-based, Stomach. The note with it: buffer simulated gastric fluid without pepsin; read-out: Stability. The method in brief: as §2
Data set [8] relates to Mus musculus. The experiment in a line: Tmax in C3H/HeN mouse assessed as compound 4 level at 10 mg/kg, po administered as single dose by LC-MS method. In kind it is ADME, organism-based. Particulars: in vivo. An outline of the steps: as §1
Data set [9] is described as follows: Stability of the compound assessed as half life for human Caco2 cells phosphatase mediated compound hydrolysis at 62.5 uM by LC-MS method. Format: ADME, cell-based. The note with it: Caco-2 cells. An outline of the steps: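 Prodrug in Dulbecco's Modified Eagle's Medium (62.5 µM) applied to the apical chamber of the Caco-2 system. Unchanged prodrug was monitored by LC-MS, and t1/2 was calculated from remaining prodrug concentration versus incubation time.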

A short description of data set [10]: Stability in fed state simulated gastric fluid assessed as parent compound remaining in absence of pancreatin after 2 hrs. Format: ADME, tissue-based, Stomach. The note with it: fed state simulated gastric fluid without pancreatin; read-out: Stability.
Data set [11] in a line: Stability in water assessed as parent compound remaining in absence of pancreatin after 2 hrs. In kind it is physicochemical. The note with it: read-out: Stability.
The nature of data set [12]: Stability in buffer simulated gastric fluid assessed as parent compound remaining in absence of pepsin after 2 hrs. Particulars: buffer simulated gastric fluid without pepsin.
Data set [13] in a line: Thermodynamic solubility of the compound in 50 mM pH 6.5 phosphate buffer by LC-MS method. In kind it is physicochemical. The note with it: read-out: Therm_solubility. The method in brief: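 Thermodynamic solubility determined in phosphate buffer (50 mM, pH 6.5).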
Data set [14] in a line: Stability in fasted state simulated gastric fluid assessed as parent compound remaining in absence of pancreatin after 2 hrs. The note with it: fasted state simulated gastric fluid without pancreatin; read-out: Stability. In kind it is ADME, tissue-based, Stomach.
Data set [15] is described as follows: Stability in simulated gastric fluid assessed as parent compound remaining in absence of pepsin after 2 hrs. The note with it: simulated gastric fluid without pepsin; read-out: Stability. Format: ADME, tissue-based, Stomach. The method in brief: as §2
Data set [16] can be described thus: AUC (0 to 24 hrs) in C3H/HeN mouse urine assessed as compound 5 level at 10 mg/kg, po administered as single dose by LC-MS method. In kind it is ADME, organism-based. Particulars: in vivo. Details: time < 24 hr, dose 10 mg/kg, route oral. The method in brief: as §1
Data set [17] in a line: Drug metabolism in human Caco2 cells assessed as active parent compound level in basolateral side at 62.5 uM applied at apical compartment measured after 60 mins by LC-MS method. The note with it: caco-2, 1 h. Format: ADME, cell-based. The method in brief: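 Caco-2 monolayer. Test article in Dulbecco's Modified Eagle's Medium at 62.5 µM was applied to the apical chamber. After 60 min, the active principle that had accumulated in the basal receiver chamber was quantified.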

Data set [18] concerns Mus musculus. The experiment in a line: Tmax in C3H/HeN mouse assessed as compound 5 level at 10 mg/kg, po administered as single dose by LC-MS method. Particulars: in vivo. Format: ADME, organism-based. The method in brief: as §1
Data set [19] concerns Mus musculus. The experiment in a line: Cmax in C3H/HeN mouse assessed as compound 5 level at 10 mg/kg, po administered as single dose by LC-MS method. Format: ADME, organism-based. Also noted: dose 10 mg/kg, route oral. Particulars: in vivo. An outline of the steps:
as §1

One may read the AUC as the area under the concentration-time curve, a measure of exposure. Usually Cmax stands for the highest concentration seen after dosing. A word on the Tmax: it is the time from dosing to the highest level. For orientation: half-life means the time in which the quantity being followed falls by half. With `N#Cc1ccc(-c2ccc(O[C@H]3O[C@H](CO)[C@@H](OP(=O)([O-])[O-])[C@H](O)[C@@H]3O)c(Cl)c2)cc1.[Na+].[Na+]`, the remaining at 2 h in [1], in data set [3], in data set [4], in data set [5], in [7] and in [10] was greater than 80% in each case. Further, the remaining at 2 h in data set [11], in data set [12], in data set [14] and in [15] was greater than 80% throughout. In addition, in [2], the AUC came out at 226.4 µg·h/mL. Also, the Cmax in the data set on Mus musculus [6] amounted to 57000 ng/mL. Also, the time of peak concentration (Tmax) with Mus musculus [8] was 26.4 min. Besides, in data set [9], the half-life at 62.5 µM was found to be 43 min. In addition, the solubility thermodynamic in data set [13] is greater than 3000 µg/mL.

As to `N.N.O=P(O)(O)O[C@H]1[C@H](O)[C@H](O)[C@@H](Oc2ccc(-c3ccccc3)cc2)O[C@@H]1CO`, the half-life at 62.5 µM in data set [9] was greater than 60 min. Moreover, in data set [13], the solubility thermodynamic turned out to be 2700 µg/mL.

`N#Cc1ccc(-c2ccc(O[C@H]3O[C@H](CO)[C@@H](O)[C@H](O)[C@@H]3OP(=O)([O-])[O-])c(Cl)c2)cc1.[Na+].[Na+]`: the remaining at 2 h in data set [1], in data set [3], in data set [4], in data set [5], in [7] and in data set [10] was greater than 80% throughout. Moreover, the remaining at 2 h in data set [11], in data set [12], in [14] and in data set [15] was greater than 80% in each case. Moreover, the half-life at 62.5 µM in [9] was 13 min. The solubility thermodynamic in [13] is greater than 3000 µg/mL.

Turning to `N#Cc1ccc(-c2ccc(O[C@H]3O[C@H](COP(=O)([O-])[O-])[C@@H](O)[C@H](O)[C@@H]3O)c(Cl)c2)cc1.[Na+].[Na+]`, the remaining at 2 h in data set [1], in data set [3], in data set [4], in [5], in data set [7] and in [10] was greater than 80% each time. The remaining at 2 h in [11], in data set [12], in [14] and in [15] was greater than 80% throughout. In addition, the half-life at 62.5 µM in data set [9] was found to be 48 min. Besides, in data set [13], the solubility thermodynamic is greater than 3000 µg/mL.

`N.N.O=P(O)(O)O[C@@H]1[C@@H](Oc2ccc(-c3ccccc3)cc2)O[C@H](CO)[C@@H](O)[C@@H]1O`: in [9], the half-life at 62.5 µM stood at 12 min. Also, in [13], the solubility thermodynamic was greater than 3000 µg/mL.

`N.N.O=P(O)(O)O[C@@H]1[C@H](O)[C@@H](Oc2ccc(-c3ccccc3)cc2)O[C@H](CO)[C@H]1O`: in data set [9], the half-life at 62.5 µM stood at 13 min. Besides, the solubility thermodynamic in [13] is greater than 3000 µg/mL.

For `N.N.O=P(O)(O)OC[C@H]1O[C@H](Oc2ccc(-c3ccccc3)cc2)[C@@H](O)[C@@H](O)[C@@H]1O`, the half-life at 62.5 µM in [9] was greater than 60 min. Also, the solubility thermodynamic in data set [13] was greater than 3000 µg/mL.

In the case of `N.N.O=[N+]([O-])c1ccc2c(c1)CCN2c1ccc(O[C@H]2O[C@H](COCOP(=O)(O)O)[C@@H](O)[C@H](O)[C@@H]2O)cc1`, in data set [16], the AUC amounted to 24.6 µg·h/mL. Also, the Drug metabolism entry in [17] is listed as “Dose-dependent effect”. Besides, in the data set with Mus musculus [18], the Tmax was determined as 180 min. In addition, in [9], the half-life at 62.5 µM stood at 11 min. Besides, the solubility thermodynamic in data set [13] is greater than 3000 µg/mL. The Cmax in the data set with Mus musculus [19] was found to be 4500 ng/mL.

With `N#Cc1ccc(-c2ccc(O[C@H]3O[C@H](CO)[C@@H](O)[C@H](OP(=O)([O-])[O-])[C@@H]3O)c(Cl)c2)cc1.[Na+].[Na+]`, the AUC in [2] was 103.9 µg·h/mL. Also, the Drug metabolism result in data set [17] is “Dose-dependent effect”. In addition, in the data set with Mus musculus [6], the Cmax came to 40700 ng/mL. In the data set on Mus musculus [8], the Tmax was determined as 54 min. Besides, the half-life at 62.5 µM in data set [9] came out at 12 min. The solubility thermodynamic in data set [13] was greater than 3000 µg/mL.
